Assay results taken from ChEMBL document CHEMBL4033786, “Discovery of Novel 1-Cyclopentenyl-3-phenylureas as Selective, Brain Penetrant, and Orally Bioavailable CXCR2 Antagonists” (J Med Chem, 2018).
≈ marks a conversion by molar mass, not a printed value.

Tests used:
[1] = tested on: Rattus norvegicus; test: Antiinflammatory activity in Wistar rat air pouch model assessed as inhibition of carrageenan-induced neutrophil infiltration administered po bid starting from day 3 post air reinflation at 4 hrs post carrageenan induction measured on day 6 post last dose; type: functional, organism-based
In short: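 Male Wistar rats aged 8–10 weeks received 20 mL air, then 10 mL re-inflations on days 3 and 6. Oral dosing of vehicle or 1, 3 or 10 mg/kg BID ran from day 3, given on day 6 just before re-inflation and 1 mL 2% carrageenan. Pouch lavage (4 mL PBS) was taken at 4 h, and neutrophils were counted on Giemsa-stained cytospins as % of vehicle.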

[2] = molecular target: C-X-C chemokine receptor type 5 (Homo sapiens, UniProt P32302); test: Agonist activity at CXCR5 (unknown origin)
In short: (§1)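 β-arrestin assays run in both agonist and antagonist modes across a panel of 18 CXC and CC chemokine receptors.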

[3] = Clearance in Wistar rat blood at 0.98 mg/kg, iv measured up to 4 hrs post dose; type: ADME, organism-based
[4] = molecular target: T1, Atypical chemokine receptor 3 (Homo sapiens, UniProt P25106); test: Antagonist activity at CXCR7 (unknown origin); in short: as §1
[5] = Tmax in Wistar rat at 2.41 mg/kg, po measured up to 4 hrs post dose; type: ADME, organism-based; conditions: in vivo
[6] = molecular target: T2, C-X-C chemokine receptor type 4 (Homo sapiens, UniProt P61073); test: Antagonist activity at CXCR4 (unknown origin); in short: as §1
[7] = Intrinsic clearance in rat hepatocytes; type: ADME, cell-based, Hepatocyte
[8] = Cmax in Wistar rat at 2.41 mg/kg, po measured up to 4 hrs post dose; type: ADME, organism-based; parameters: dose 2.41 mg/kg, route oral; conditions: in vivo
[9] = tested on: Mus musculus; test: Antiinflammatory activity in C57Bl/6 mouse air pouch model assessed as inhibition of carrageenan-induced neutrophil infiltration administered po bid starting from day 3 post air reinflation at 4 hrs post carrageenan induction measured on day 6 post last dose; type: functional, organism-based
In short: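 Male C57Bl/6 mice aged 6–8 weeks received 5 mL air dorsally under pentobarbital on day 0, with 2.5 mL re-inflations on days 3 and 6. Oral dosing of vehicle or 1, 3 or 10 mg/kg BID ran from day 3; on day 6 dosing preceded re-inflation and 1 mL 2% carrageenan. At 4 h the pouch was lavaged with 4 mL PBS, and neutrophils were counted on Giemsa-stained cytospins as % of vehicle. One-way ANOVA with Bonferroni.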

[10] = molecular target: C-X-C chemokine receptor type 6 (Homo sapiens, UniProt O00574); test: Agonist activity at CXCR6 (unknown origin); in short: as §1
[11] = molecular target: C-X-C chemokine receptor type 2 (Mus musculus, UniProt P35343); test: Antagonist activity at CXCR2 in C57 mouse whole blood assessed as inhibition of GROalpha-stimulated CD11b upregulation preincubated for 2 hr followed by GROalpha stimulation measured after 10 mins by FITC-staining based FACS analysis
[12] = tested on: Rattus norvegicus; test: Dose normalized AUC (0 to infinity) in Wistar rat at 0.98 mg/kg, iv measured up to 4 hrs post dose; type: ADME, organism-based; conditions: in vivo
[13] = Oral bioavailability in dog at 1.29 mg/kg measured up to 4 hrs after dose; type: ADME, organism-based, Canis lupus familiaris; conditions: in vivo
[14] = molecular target: T3, C-X-C chemokine receptor type 3 (Homo sapiens, UniProt P49682); test: Agonist activity at CXCR3 (unknown origin); in short: as §1
[15] = molecular target: C-C chemokine receptor type 4 (Homo sapiens, UniProt P51679); test: Agonist activity at CCR4 (unknown origin); in short: as §1
[16] = molecular target: T4, C-C chemokine receptor type 6 (Homo sapiens, UniProt P51684); test: Agonist activity at CCR6 (unknown origin); in short: as §1
[17] = molecular target: T2, C-X-C chemokine receptor type 4; test: Agonist activity at CXCR4 (unknown origin); in short: as §1
[18] = molecular target: Chemerin-like receptor 1 (Homo sapiens, UniProt Q99788); test: Antagonist activity at CMKLR1 (unknown origin); in short: as §1
[19] = molecular target: T5, C-C chemokine receptor type 3 (Homo sapiens, UniProt P51677); test: Antagonist activity at CCR3 (unknown origin); in short: as §1
[20] = molecular target: T1, Atypical chemokine receptor 3; test: Agonist activity at CXCR7 (unknown origin); in short: as §1
[21] = Ratio of brain dose normalized AUC (0 to 7 hrs) to […] dose normalized AUC (0 to 7 hrs), Kp of the compound in Han-Wistar SOA rat model at 2 mg/kg administered via oral gavage by UPLC/MS/MS analysis; type: ADME, organism-based
In short: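 Male Han-Wistar rats given a single 2 mg/kg oral gavage as a suspension in DMSO:1% methylcellulose (1:99). Blood was taken by cardiac puncture under isoflurane at 0.25–7 h, diluted 1:3 with water, and brains were homogenized in 3-fold PBS. Samples were extracted by acetonitrile protein precipitation and quantified by UPLC/MS/MS. Kp = brain DNAUC0-7h/blood DNAUC0-7h; Kp,uu = Kp×Fu,br/Fu,bl.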

[22] = molecular target: T4, C-C chemokine receptor type 6; test: Antagonist activity at CCR6 (unknown origin); in short: as §1
[23] = molecular target: C-X-C chemokine receptor type 1 (Homo sapiens, UniProt P25024); test: Antagonist activity at CXCR1 (unknown origin)
In short: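 Part of an 18-receptor CXC/CC chemokine receptor panel, each receptor run in β-arrestin recruitment assays in both agonist and antagonist modes.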

[24] = Efflux ratio of passive permeability in MDCK2-MDR1 cells transduced with BacMam2-BCRP at 3 uM after 90 mins by Transwell assay; type: ADME, cell-based, Canis lupus familiaris, MDCK-MDR1; conditions: dog
In short: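 MDCKII-MDR1 cells transduced with BacMam2-BCRP in Transwells. Compound at 3 μM was measured in duplicate, A→B and B→A, after 90 min, with and without 5 μM GF120918. ER = B→A/A→B permeability without inhibitor. System qualified with amprenavir and dantrolene ERs.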

[25] = molecular target: T3, C-X-C chemokine receptor type 3; test: Antagonist activity at CXCR3 (unknown origin); in short: as §1
[26] = molecular target: C-C chemokine receptor type 5 (Homo sapiens, UniProt P51681); test: Agonist activity at CCR5 (unknown origin); in short: as §1
[27] = molecular target: C-C chemokine receptor type 8 (Homo sapiens, UniProt P51685); test: Agonist activity at CCR8 (unknown origin); in short: as §1
[28] = molecular target: T5, C-C chemokine receptor type 3; test: Agonist activity at CCR3 (unknown origin); in short: as §1
[29] = Solubility of compound in fasted state simulated intestinal fluid measured after 4 hrs; type: physicochemical
In short: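 Solubility in FaSSIF, read after 4 h incubation.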

[30] = Volume of distribution at steady state in dog at 0.85 mg/kg, iv measured up to 4 hrs post dose; type: ADME, organism-based, Canis lupus familiaris; conditions: in vivo, read-out: Vdss
[31] = molecular target: C-C chemokine receptor type 2 (Homo sapiens, UniProt P41597); test: Agonist activity at CCR2 (unknown origin); in short: as §1
[32] = Intrinsic clearance in human hepatocytes; type: ADME, cell-based, Hepatocyte
[33] = Passive permeability in MDCK2-MDR1 cells transduced with BacMam2-BCRP at 3 uM after 90 mins by Transwell assay; type: ADME, cell-based, Canis lupus familiaris, MDCK-MDR1; conditions: dog; read-out: permeability
In short: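 MDCKII-MDR1 cells transduced with BacMam2-BCRP and grown in Transwells. Compound at 3 μM, in duplicate, was incubated 90 min A→B (and B→A) with and without GF120918 (5 μM, dual P-gp/BCRP inhibitor). Passive permeability (Pexact, nm/s) was calculated by an equation from earlier work. The permeability ratio is A→B permeability with GF120918 over A→B permeability without it.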

[34] = molecular target: CX3C chemokine receptor 1 (Homo sapiens, UniProt P49238); test: Antagonist activity at CX3CR1 (unknown origin); in short: as §1

T2 sequence (P61073 whole entry): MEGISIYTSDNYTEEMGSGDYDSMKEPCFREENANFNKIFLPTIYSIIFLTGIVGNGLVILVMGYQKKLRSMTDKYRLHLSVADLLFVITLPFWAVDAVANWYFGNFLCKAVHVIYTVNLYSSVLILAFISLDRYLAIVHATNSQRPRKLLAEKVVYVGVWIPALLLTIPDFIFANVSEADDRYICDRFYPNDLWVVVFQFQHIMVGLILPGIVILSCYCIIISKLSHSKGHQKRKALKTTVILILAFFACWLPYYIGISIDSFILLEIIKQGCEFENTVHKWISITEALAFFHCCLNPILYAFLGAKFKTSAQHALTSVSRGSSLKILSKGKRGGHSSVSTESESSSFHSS
T5 sequence (P51677 whole entry): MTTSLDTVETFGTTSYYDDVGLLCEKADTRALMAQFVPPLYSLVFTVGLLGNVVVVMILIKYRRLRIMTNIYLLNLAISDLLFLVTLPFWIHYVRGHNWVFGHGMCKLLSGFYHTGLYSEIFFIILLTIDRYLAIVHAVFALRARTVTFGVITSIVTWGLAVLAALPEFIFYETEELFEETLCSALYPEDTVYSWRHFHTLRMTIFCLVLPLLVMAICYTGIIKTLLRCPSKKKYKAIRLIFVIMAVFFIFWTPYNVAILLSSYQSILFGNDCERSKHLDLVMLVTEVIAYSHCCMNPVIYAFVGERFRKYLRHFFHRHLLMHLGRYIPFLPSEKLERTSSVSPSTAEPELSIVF
T3 sequence (P49682 whole entry): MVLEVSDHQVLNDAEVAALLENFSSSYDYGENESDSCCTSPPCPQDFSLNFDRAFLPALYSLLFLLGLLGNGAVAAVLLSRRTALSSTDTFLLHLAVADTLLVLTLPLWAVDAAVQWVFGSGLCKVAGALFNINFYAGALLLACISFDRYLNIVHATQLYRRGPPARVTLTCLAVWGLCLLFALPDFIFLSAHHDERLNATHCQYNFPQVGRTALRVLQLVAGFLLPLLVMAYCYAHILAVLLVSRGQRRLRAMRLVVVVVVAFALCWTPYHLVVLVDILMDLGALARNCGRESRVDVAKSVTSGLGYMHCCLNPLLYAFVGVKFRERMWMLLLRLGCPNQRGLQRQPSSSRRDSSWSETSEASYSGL
T4 sequence (P51684 whole entry): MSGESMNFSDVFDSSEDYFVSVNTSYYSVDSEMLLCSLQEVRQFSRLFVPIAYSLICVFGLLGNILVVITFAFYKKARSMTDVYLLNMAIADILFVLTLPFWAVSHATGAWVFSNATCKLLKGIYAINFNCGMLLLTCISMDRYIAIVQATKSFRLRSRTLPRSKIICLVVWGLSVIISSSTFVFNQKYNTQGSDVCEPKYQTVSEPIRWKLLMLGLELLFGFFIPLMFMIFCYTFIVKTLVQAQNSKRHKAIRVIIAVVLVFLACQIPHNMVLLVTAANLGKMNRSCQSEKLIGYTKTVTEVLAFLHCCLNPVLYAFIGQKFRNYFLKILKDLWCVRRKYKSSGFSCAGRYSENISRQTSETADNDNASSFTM
T1 sequence (P25106 whole entry): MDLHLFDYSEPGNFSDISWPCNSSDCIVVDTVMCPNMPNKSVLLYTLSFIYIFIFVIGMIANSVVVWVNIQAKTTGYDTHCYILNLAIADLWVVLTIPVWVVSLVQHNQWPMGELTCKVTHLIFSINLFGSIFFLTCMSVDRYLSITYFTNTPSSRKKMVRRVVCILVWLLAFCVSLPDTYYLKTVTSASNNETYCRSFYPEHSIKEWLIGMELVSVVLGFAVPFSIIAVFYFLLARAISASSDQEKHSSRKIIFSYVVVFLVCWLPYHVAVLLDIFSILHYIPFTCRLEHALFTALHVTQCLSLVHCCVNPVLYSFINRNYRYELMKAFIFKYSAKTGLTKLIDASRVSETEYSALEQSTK
Sequence of C-X-C chemokine receptor type 5 (P32302 whole entry): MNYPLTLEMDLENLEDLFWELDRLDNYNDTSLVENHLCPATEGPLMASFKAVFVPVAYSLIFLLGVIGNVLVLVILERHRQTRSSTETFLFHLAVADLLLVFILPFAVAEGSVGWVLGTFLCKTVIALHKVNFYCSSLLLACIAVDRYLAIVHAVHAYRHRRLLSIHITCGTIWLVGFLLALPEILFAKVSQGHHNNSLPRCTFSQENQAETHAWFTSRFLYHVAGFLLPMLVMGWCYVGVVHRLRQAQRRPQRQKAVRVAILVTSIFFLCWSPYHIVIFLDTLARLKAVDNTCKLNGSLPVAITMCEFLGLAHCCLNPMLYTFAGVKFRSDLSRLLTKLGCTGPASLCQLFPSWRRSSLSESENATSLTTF
Sequence of C-C chemokine receptor type 2 (P41597 whole entry): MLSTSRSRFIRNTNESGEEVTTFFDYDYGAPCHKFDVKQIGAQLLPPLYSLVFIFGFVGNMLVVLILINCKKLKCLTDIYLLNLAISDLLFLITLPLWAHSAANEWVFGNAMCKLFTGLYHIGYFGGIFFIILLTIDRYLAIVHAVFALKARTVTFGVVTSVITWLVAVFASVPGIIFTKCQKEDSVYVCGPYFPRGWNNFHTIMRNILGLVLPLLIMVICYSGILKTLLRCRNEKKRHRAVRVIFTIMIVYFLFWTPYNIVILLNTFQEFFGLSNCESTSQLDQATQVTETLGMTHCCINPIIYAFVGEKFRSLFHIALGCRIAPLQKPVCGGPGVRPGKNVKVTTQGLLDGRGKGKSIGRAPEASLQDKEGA
Sequence of Chemerin-like receptor 1 (Q99788 whole entry): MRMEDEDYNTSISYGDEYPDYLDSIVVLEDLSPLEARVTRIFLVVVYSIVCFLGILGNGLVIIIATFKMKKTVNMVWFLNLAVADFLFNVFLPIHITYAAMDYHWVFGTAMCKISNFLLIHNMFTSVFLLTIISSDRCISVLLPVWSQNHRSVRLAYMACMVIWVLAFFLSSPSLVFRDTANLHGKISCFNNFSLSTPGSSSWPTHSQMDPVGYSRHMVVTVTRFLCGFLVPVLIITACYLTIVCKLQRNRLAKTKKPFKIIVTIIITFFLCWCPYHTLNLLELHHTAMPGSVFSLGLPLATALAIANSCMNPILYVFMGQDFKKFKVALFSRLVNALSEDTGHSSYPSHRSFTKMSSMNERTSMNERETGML
Sequence of C-X-C chemokine receptor type 1 (P25024 whole entry): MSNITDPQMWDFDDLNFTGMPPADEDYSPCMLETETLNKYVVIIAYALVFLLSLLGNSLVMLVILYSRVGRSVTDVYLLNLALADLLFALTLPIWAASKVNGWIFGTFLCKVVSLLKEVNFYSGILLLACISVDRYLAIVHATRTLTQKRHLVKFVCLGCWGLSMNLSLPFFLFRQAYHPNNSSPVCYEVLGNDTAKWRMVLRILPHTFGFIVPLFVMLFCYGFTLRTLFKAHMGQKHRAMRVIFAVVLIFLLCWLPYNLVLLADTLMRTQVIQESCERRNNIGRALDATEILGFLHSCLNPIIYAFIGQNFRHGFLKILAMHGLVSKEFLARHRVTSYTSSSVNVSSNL
Sequence of C-C chemokine receptor type 5 (P51681 whole entry): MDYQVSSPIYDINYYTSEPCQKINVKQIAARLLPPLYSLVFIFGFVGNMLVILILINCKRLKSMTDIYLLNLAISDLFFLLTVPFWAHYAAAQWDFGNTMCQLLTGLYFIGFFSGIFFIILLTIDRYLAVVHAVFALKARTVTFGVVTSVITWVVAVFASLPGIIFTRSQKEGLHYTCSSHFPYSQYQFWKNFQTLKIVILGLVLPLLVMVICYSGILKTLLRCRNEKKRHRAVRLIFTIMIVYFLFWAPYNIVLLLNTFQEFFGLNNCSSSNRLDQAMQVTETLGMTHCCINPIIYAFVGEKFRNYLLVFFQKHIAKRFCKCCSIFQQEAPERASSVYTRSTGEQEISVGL
Sequence of C-X-C chemokine receptor type 2 (P35343 whole entry): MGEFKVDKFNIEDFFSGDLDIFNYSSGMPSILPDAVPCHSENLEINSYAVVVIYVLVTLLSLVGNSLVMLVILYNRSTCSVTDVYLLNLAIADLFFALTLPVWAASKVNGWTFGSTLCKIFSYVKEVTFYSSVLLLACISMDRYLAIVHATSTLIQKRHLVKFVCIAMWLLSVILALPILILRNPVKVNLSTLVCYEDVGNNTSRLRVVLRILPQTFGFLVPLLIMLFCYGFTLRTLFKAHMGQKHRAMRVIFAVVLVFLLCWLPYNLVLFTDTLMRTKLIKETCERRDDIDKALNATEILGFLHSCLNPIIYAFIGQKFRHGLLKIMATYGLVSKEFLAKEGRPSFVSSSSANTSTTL
Sequence of C-X-C chemokine receptor type 6 (O00574 whole entry): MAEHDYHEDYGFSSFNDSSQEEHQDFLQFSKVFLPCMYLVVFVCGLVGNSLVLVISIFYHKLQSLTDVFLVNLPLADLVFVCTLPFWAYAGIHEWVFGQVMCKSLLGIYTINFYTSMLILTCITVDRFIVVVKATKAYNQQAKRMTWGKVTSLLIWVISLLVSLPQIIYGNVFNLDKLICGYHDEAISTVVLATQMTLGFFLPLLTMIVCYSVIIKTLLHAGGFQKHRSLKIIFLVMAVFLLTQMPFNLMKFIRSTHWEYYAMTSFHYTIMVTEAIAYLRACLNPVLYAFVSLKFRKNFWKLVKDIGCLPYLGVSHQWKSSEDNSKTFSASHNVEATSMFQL
Sequence of C-C chemokine receptor type 8 (P51685 whole entry): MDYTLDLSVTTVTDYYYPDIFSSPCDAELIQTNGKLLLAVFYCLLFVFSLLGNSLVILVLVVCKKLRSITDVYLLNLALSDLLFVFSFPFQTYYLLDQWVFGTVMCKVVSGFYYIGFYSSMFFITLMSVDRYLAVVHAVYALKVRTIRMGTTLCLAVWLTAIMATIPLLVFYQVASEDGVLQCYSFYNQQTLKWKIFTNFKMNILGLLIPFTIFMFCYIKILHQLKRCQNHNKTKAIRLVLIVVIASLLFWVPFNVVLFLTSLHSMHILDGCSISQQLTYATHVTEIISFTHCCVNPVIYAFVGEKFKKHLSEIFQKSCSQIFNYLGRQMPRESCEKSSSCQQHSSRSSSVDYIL

With CC1=CCC[C@H]1NC(=O)Nc1ccc(Cl)c(S(=O)(=O)[C@@]2(C)CCOC2)c1O the inhibition [1] was “Dose-dependent effect”, the EC50 [2] was greater than 10 µM and the clearance [3] was 9.1 mL/min/kg. For the same compound, the IC50 [4] was greater than 10 µM, the Tmax [5] was 1 h and the IC50 [6] was greater than 10 µM. The CLH [7] was 7.7 mL/min/g, the Cmax [8] was 452 ng/mL and the inhibition [9] was “Dose-dependent effect”. It also gave an EC50 [10] greater than 10 µM, an IC50 [11] of 0.0059 µM and an AUC/dose [12] of 1829 ng·h/mL/mg/kg. The bioavailability [13] was 76%, the EC50 [14] was greater than 10 µM and the EC50 [15] was greater than 10 µM. The EC50 [16] was greater than 10 µM, the EC50 [17] was greater than 10 µM and the IC50 [18] was greater than 10 µM. For the same compound, the IC50 [19] was greater than 10 µM, the EC50 [20] was greater than 10 µM and the Kp [21] was 0.14. It also gave an IC50 [22] greater than 10 µM, an IC50 [23] of 3.8 µM and an efflux ratio at 1.5 h, 3 µM [24] of 2. The IC50 [25] was greater than 10 µM, the EC50 [26] was greater than 10 µM and the EC50 [27] was greater than 10 µM. It also gave an EC50 [28] greater than 10 µM, a solubility at 4 h [29] of 21 µg/mL (≈ 50.6 µM) and a Vd [30] of 0.88 L/kg. It also gave an EC50 [31] greater than 10 µM, a CLH [32] of 0.79 mL/min/g and a Papp at 1.5 h, 3 µM [33] of 25.4 ×10⁻⁶ cm/s. It also gave an IC50 [34] greater than 10 µM.
